Data set [1] deals with MCF7. Put plainly: Induction of apoptosis in human MCF7 cells assessed as early apoptotic cells at 3 uM after 48 hrs by annexin V staining-based flow cytometry (reference value: 0.205 %). In kind it is functional. (In general: In flow cytometry, cells or beads pass a laser one at a time.)
For data set [2], the system named is MCF7. The data set is described as follows: Induction of apoptosis in human MCF7 cells assessed as late apoptotic cells at 3 uM after 48 hrs by annexin V staining-based flow cytometry (reference value: 3.24 %). In kind it is functional.
The subject of data set [3] is MCF7. Put plainly: Induction of apoptosis in human MCF7 cells assessed as increase in PARP cleavage at 2 uM after 4 to 24 hrs by Western blotting analysis relative to control. In kind it is functional, cell-based. The procedure, abridged:
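MCF-7 seeded at 5 × 10⁴/cm² and exposed at 24 h to 2 µM compound for 0, 4, 8, 16 and 24 h. Lysates separated on 12% SDS gels, transferred to nitrocellulose, blocked in 5% milk. Primary antibodies applied overnight at 4 °C, then secondary 1 h at room temperature. Detection by ECL chemiluminescence with β-actin as loading reference.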

Data set [4] relates to MCF7. Put plainly: Induction of apoptosis in human MCF7 cells assessed as increase in beta-cadenin expression at 1 to 2 uM after 48 hrs by FACS analysis. It counts as functional, cell-based. The procedure, abridged: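 MCF-7 seeded at 5 × 10⁴/cm² and treated at 24 h with 1 or 2 µM compound for 48 h. Labelled with fluorochrome-conjugated anti-E-cadherin or anti-β-catenin antibody for 30 min at 4 °C in the dark, washed in PBS. Mean fluorescence intensity measured by FACScan flow cytometry.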

The test system of data set [5] is RKO. Put plainly: Cytotoxicity against human RKO cells after 3 days by SRB assay. In kind it is functional, cell-based. The following applies: 72 h. The procedure, abridged: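 Cells seeded at 5 × 10³ cells/cm² in quadruplicate and, after 24 h, treated with increasing concentrations for 3 days. Compounds diluted from DMSO stock, final DMSO <0.1% v/v. Cells were fixed with cold 10% TCA, stained with 0.4% sulforhodamine B in 1% acetic acid, and dye solubilised in 10 mM Tris-base pH 10.5. OD read at 492 nm. IC50 obtained by linear interpolation on a semi-log dose-response curve.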
(In general: The SRB assay estimates cell density from bound dye.)

Data set [6] in a line: Therapeutic index, ratio of IC50 for human MCF10A cells to IC50 for mouse E0771 cells. It counts as cell-based, MCF-10A. The following applies: MCF10A cells versus E0771 cells, read-out: Ratio IC50.
Data set [7] has as its system MCF7. The data set is described as follows: Cell cycle arrest in human MCF7 cells assessed as accumulation at G0-G1 phase at 3 uM after 24 hrs by propidium iodide/RNAse staining-based FACS analysis (reference value: 42.34 %). It counts as functional.
Data set [8] concerns MCF7. Put plainly: Cell cycle arrest in human MCF7 cells assessed as accumulation at S phase at 3 uM after 24 hrs by propidium iodide/RNAse staining-based FACS analysis (reference value: 49.46 %). It counts as functional.

The source made the active and inactive calls. No cut-off for these calls is given here.

The IC50 is the midpoint of a concentration-inhibition curve. Read a low IC50 as greater potency. As to `C=C1CC[C@@H]2[C@](C)(CCC[C@]2(C)C(=O)OC)[C@H]1Cc1c(C)ccc2c1C(=O)C=CC2=O`, the Activity was determined as 19.5% in data set [1], 9.5% in data set [2], 75.7% in data set [7] and 4.25% in data set [8]. The result in data set [3] and in data set [4] was Active. This molecule returned an IC50 in data set [5] of 590 nM. The selectivity ratio in data set [6] was 8.08.

The record behind these values is ChEMBL document CHEMBL3259621, “Novel merosesquiterpene exerts a potent antitumor activity against breast cancer cells in vitro and in vivo” (Eur J Med Chem, 2014).
